Measurements from different studies.
Each line is one published result; the experiments were not run side by side.
Target: Calcium/calmodulin-dependent protein kinase kinase 2 (CAMKK2, Homo sapiens, UniProt Q96RR4)

Nc1ncc(-c2nc(N3CCOCC3)nc(N3CCOCC3)n2)c(C(F)F)n1  remaining binding (binding; competition with immobilised ligand; 10 µM): 65%
O=c1[nH]c2ccccc2n1C1CCN(Cc2ccc(-c3[nH]c4cc5ncnc5cc4nc3-c3ccccc3)cc2)CC1  remaining signal (cell-free assay; 0.5 µM): 112%
Cn1cc(-c2cccc(N3CCc4c(sc5c4CC(C)(C)C5)C3=O)c2CO)cc(Nc2ccncn2)c1=O  inhibition (enzyme activity; inhibitor; 1 µM): -7%
Cc1nn(C)cc1-c1nc2c(N3CCN(Cc4ccc(Cl)cc4)CC3)c(Cl)cnc2[nH]1  remaining binding (binding; competition with immobilised ligand; 1 µM): 100%
Cn1cncc1[C@](O)(COc1ccc(C#N)cc1-c1ccc(OC(F)(F)F)cc1)c1ccc(C#N)cc1  remaining binding (cell-free assay; competition with immobilised ligand; 1 µM): 100%
CC(C)(C)c1cc(C=C(C#N)C#N)cc(Br)c1O  remaining activity (enzyme activity; inhibitor; 0.5 µM): 92.5%
N#CC1(c2ccccn2)CCN(Cc2cc(C(=O)O)c(=O)n3ccccc23)CC1  remaining binding (cell-free assay; competition with immobilised ligand; 1 µM): 100%
COc1ncccc1-c1cnn2ccc(N3CCN(C(=O)OC(C)C)CC3)nc12  remaining binding (binding; competition with immobilised ligand; 1 µM): 88%
